# Assay results collected from several papers.
# Protocols differ between the studies behind these lines. pEC50, pIC50: −log10 of the molar value.
SMILES,organism,test,test system,conditions,quantity,result
CN1CCN(c2ncc(-c3ccc4nncc(Nc5cnccn5)c4c3)cn2)CC1,Trypanosoma cruzi,parasite growth,C2C12,"intracellular, amastigote",pEC50,< 5.00
OC(Cn1cncn1)(Cn1cncn1)c1ccc(F)cc1F,Alternaria alternata,"microbial growth, broth dilution",,,MIC,10 µg/mL
CN[C@H](CC(C)C)C(=O)N[C@H]1C(=O)N[C@@H](CC(N)=O)C(=O)N[C@H]2C(=O)N[C@H]3C(=O)N[C@H](C(=O)N[C@H](C(=O)O)c4cc(O)cc(O)c4-c4cc3ccc4O)[C@H](O)c3ccc(c(Cl)c3)Oc3cc2cc(c3O[C@@H]2O[C@H](CO)[C@@H](O)[C@H](O)[C@H]2O[C@H]2C[C@](C)(N)[C@H](O)[C@H](C)O2)Oc2ccc(cc2Cl)[C@H]1O,Staphylococcus haemolyticus,microbial growth,,clinical isolate,MIC,0.78 µg/mL
COC(=O)N[C@H](C(=O)N1CC2(CC2)C[C@H]1c1nc(-c2ccc3c(c2)C(F)(F)c2cc(-c4ccc5[nH]c([C@@H]6[C@H]7CC[C@H](C7)N6C(=O)[C@@H](NC(=O)OC)C(C)C)nc5c4)ccc2-3)c[nH]1)C(C)C,Trypanosoma cruzi,parasite growth,"Vero, TULAHUEN","72 h, intracellular, amastigote",pIC50,7.22
CC1(C)S[C@@H]2[C@H](NC(=O)[C@H](N)c3ccccc3)C(=O)N2[C@H]1C(=O)O,Staphylococcus haemolyticus,microbial growth,,clinical isolate,MIC,> 200 µg/mL
O=C(Cn1ccnc1[N+](=O)[O-])NCc1ccccc1,Trypanosoma cruzi,parasite growth,LLC-MK2,"48 h, intracellular, amastigote",IC50,0.71 µg/mL
COc1ccc(Nc2cnnc3cc(-c4ccc(N5CCN(C)CC5)cc4)ccc23)nc1,Trypanosoma cruzi,parasite growth,C2C12,"intracellular, amastigote",pEC50,5.68
CC[C@@H]1/C=C(\C)C[C@H](C)C[C@H](OC)[C@H]2O[C@@](O)(C(=O)C(=O)N3CCCC[C@H]3C(=O)O[C@H](/C(C)=C/[C@@H]3CC[C@H](Cl)[C@H](OC)C3)[C@H](C)[C@@H](O)CC1=O)[C@H](C)C[C@@H]2OC,Trypanosoma cruzi,parasite growth,"Vero, TULAHUEN","72 h, intracellular, amastigote",pIC50,5.67
CN1CCN(c2ncc(-c3ccc4nncc(Nc5ncccn5)c4c3)cn2)CC1,Trypanosoma cruzi,parasite growth,C2C12,"intracellular, amastigote",pEC50,< 5.00
CC1CCC(C(C)C)C(OC2=C(Cl)C(=O)c3ccccc3C2=O)C1 (stereo not shown),Alternaria alternata,"microbial growth, broth dilution",,,MIC,12 µg/mL
